This is an account of results in PubChem BioAssay.

Activity calls are given as the source filed them.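 Rule for the calls, unless noted: active = viability at or below 30% in both replicate assays; inconclusive = viability at or below 30% in just one of the two assays; inactive = the rest.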

Test [1] in a line: Her2 expression decrease, cell viability multiplex – SKBR3 breast tumor cells, AlphaScreen, ATP viability, primary screen (AID 461;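 active = Her2 level under about 52% in both replicate screens, with viability over 70% of control, limit read from the data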;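 for Her2 level: lower value means less Her2 protein in the cells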;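 for viability: percent of carrier control wells set as 100% viability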). The note with it: SKBR3 Her2 protein level, 18-24 h, measured here: SKBR3 viability, ATP luminescence, at 10 µM. A general note: In Alpha technology, singlet oxygen from a donor bead excites a nearby acceptor bead.
In test [2] the target is Receptor tyrosine-protein kinase erbB-2 (Homo sapiens) (UniProt P04626). The test is described as above. The note with it: 18-24 h, at 10 µM, stronger effect = lower value.
Test [3] is described as follows: reduced viability of SK-BR-3 breast cancer cells – cell-based, 24 h, human, pilot screen (AID 572;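 active = viability at or below 10% of carrier control in both of two separate runs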;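 note: compound exposure lasted between 18 and 24 h rather than exactly 24 h; 100% = carrier-treated control wells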). As to conditions: SK-BR-3 viability, CellTiter-Glo luminescence, at 10 µM, stronger effect = lower value. (ATP-based viability assays read luminescence as a measure of living cells.)
Test [4] can be described thus: HUVEC growth inhibition – cell-based, human, primary screen (AID 575).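 Note: 100% = median of untreated cell wells with 0.1% DMSO on each plate.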 As to conditions: HUVEC proliferation, CellTiter-Glo luminescence, 72 h; at 10 µM; stronger effect = lower value. The essentials:
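Test system: primary human umbilical vein endothelial cells; medium: endothelial basal medium with 2% FBS plus growth supplements; dosing: 10 µM compound only; times: 72 h treatment at 37 °C; signal: CTG luminescence; read-out: % viability relative to median vehicle-well signal on each plate; control set: vehicle and MePR control wells; plate: 384-well, collagen-coated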

The nature of test [5]: H69AR cell proliferation blockers – human, duplicate replicates, primary screen (AID 580;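 active = viability at or under a set limit in both replicates, limit being median viability minus 3 SD, cut at about 48% in these data, passing the limit was not always enough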;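 note: 100% = mean luminescence of untreated wells and 0% = no signal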). As to conditions: H69AR lung tumor cells viability, ATP luminescence, 72 h; at 10 µM; stronger effect = lower value.
The nature of test [6]: MRP1 drug-resistance reversers in H69AR cells – cell-based, doxorubicin co-treatment, pilot screen (AID 601;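 active = viability loss from added drug above about 55%, and viability with drug at most 40%, in both replicates, limit read from the data, passing the limit was not always enough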). The note with it: CellTiter-Glo, 72 h, at 10 µM; for differential viability (reversal): stronger effect = higher value.
Test [7] in a line: yeast transport mutant growth inhibition pilot in 384-well plates, post-Golgi transport modulator project (AID 636; in the data active = inhibition above about 31%). The note with it: absorbance 615 nm, about 18 h, stronger effect = higher value.
Test [8] is described as follows: growth suppression of yeast trafficking mutant, preliminary HTS, modulators of trafficking downstream of Golgi apparatus project, 1536-format plate, OD 615 nm (AID 637; in the data active = inhibition above about 30%). As to conditions: yeast transport mutant growth, absorbance 615 nm, 18 h; stronger effect = higher value.
[9] abbreviates: H69AR cells + 2 uM doxorubicin, measured here: viability with 2 uM doxorubicin, stronger effect = lower value.
[10] abbreviates: H69AR cells, compound alone cytotoxicity.

Sequence of Receptor tyrosine-protein kinase erbB-2 (Homo sapiens) (P04626 whole entry, looked up): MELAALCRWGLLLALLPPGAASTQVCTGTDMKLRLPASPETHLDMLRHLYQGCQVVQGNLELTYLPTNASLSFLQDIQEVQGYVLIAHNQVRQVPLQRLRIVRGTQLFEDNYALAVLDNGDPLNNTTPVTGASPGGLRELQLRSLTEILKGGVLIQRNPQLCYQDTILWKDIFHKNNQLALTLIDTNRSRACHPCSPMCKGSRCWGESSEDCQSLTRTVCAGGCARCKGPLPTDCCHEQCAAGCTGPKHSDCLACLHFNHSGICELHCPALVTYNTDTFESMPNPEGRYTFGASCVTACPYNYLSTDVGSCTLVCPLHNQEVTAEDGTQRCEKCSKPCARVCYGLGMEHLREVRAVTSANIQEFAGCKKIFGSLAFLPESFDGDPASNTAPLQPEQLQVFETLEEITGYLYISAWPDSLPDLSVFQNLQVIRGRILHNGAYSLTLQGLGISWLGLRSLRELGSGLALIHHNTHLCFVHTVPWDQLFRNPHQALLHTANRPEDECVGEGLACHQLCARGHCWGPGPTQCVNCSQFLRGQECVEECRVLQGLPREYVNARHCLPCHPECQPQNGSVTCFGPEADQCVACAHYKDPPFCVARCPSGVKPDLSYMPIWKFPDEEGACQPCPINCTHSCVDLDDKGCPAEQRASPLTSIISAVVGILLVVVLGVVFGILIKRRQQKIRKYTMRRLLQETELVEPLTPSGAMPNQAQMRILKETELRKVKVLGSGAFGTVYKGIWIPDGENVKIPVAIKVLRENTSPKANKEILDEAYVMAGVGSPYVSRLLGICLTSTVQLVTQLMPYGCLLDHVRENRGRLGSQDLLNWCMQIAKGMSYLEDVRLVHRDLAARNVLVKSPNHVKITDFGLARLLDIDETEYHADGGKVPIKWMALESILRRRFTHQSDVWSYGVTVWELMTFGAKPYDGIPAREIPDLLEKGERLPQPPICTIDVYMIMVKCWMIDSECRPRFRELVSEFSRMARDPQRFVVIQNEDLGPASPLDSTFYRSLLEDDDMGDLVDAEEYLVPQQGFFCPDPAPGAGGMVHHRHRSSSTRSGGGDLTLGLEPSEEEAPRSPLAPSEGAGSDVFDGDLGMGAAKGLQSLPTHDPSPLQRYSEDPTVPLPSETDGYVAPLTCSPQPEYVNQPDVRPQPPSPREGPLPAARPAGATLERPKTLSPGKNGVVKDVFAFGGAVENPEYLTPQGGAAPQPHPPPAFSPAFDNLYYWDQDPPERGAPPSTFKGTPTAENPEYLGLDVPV

The term viability denotes a read-out of living cells in per cent, often relative to untreated cells. In general, inhibition refers to the relative decrease from the control value, in per cent. On to `CN1CCN(CC(=O)Nc2ccc(Cl)cc2Cl)CC1`, for which the viability in test [1] is 85.5%; in test [3], 85.5% (inactive); in test [4] it was 91.6% (inactive); in test [5], 93.8% (inactive); in test [6] (setting [9]) it was 90.5%; in test [6] (setting [10]), 93.8%. For the same compound, the Her2 level in test [2] was 95% (inactive). Moreover, in test [6] (H69AR cells + 2 uM doxorubicin), the differential viability (reversal) was 3.29% (inactive). The inhibition was -3.29% (inactive) in test [7] and 2.74% (inactive) in test [8].
With `Cc1nc2nc(SCC(=O)NCc3ccco3)nn2c(C)c1Cc1ccccc1`, the viability in test [1] is 83%; in test [3], 83% (inactive); in test [4] it was 97.3% (inactive); in test [5] it was 75.2% (inactive); in test [6] (setting [9]) it was 77.2%; in test [6] (setting [10]) it was 75.2%. In test [2], the Her2 level is 108% (inactive). Moreover, the differential viability (reversal) in test [6] (H69AR cells + 2 uM doxorubicin) is -2% (inactive). The inhibition was -5.27% (inactive) in test [7] and -3% (inactive) in test [8].
As for `Cc1oc2nc(SCCCC(=O)NCCCO)nc(N)c2c1C`, the viability in test [1] was 91.5%; in test [3], 91.5% (inactive); in test [4] it was 103% (inactive); in test [5], 107% (inactive); in test [6] (setting [9]) it was 98.8%; in test [6] (setting [10]), 107%. The Her2 level in test [2] is 85% (inactive). Further, in test [6] (H69AR cells + 2 uM doxorubicin), the differential viability (reversal) is 7.75% (inactive). For the same compound, the inhibition is -0.79% (inactive) in test [7] and 4.75% (inactive) in test [8].
For `O=C(CSc1ncnc2sc3c(c12)CCCCC3)NCc1ccco1`, the viability in test [1] is 92.5%; in test [3], 92.5% (inactive); in test [4] it was 41.3% (inactive); in test [5], 18% (active); in test [6] (setting [9]), 70.1%; in test [6] (setting [10]), 18%. Also, in test [2], the Her2 level was 61% (inactive). Moreover, the differential viability (reversal) in test [6] (H69AR cells + 2 uM doxorubicin) was -52.1% (inactive). For the same compound, the inhibition in test [7] is -2.63% (inactive); in test [8] it was -3.65% (inactive).
Regarding `COc1ccccc1CN1C(=S)SC(C)(C)C1NO` (stereo not given), the viability is 100% in test [1]; 100% (inactive) in test [3]; 73.8% (inactive) in test [4]; 98.3% (inactive) in test [5]; 89.6% in test [6] (setting [9]); 98.3% in test [6] (setting [10]). For the same compound, in test [2], the Her2 level was 93.5% (inactive). Also, the differential viability (reversal) in test [6] (H69AR cells + 2 uM doxorubicin) is 8.72% (inactive). The inhibition in test [7] was -3.73% (inactive); in test [8] it was 2.42% (inactive).
For the compound `CCOC(=O)C(CC)Sc1nc2c(c(=O)[nH]c(=O)n2C)n1C/C=C(/C)Cl` (stereo not given), the viability was 97.5% in test [1]; 97.5% (inactive) in test [3]; 89.9% (inactive) in test [4]; 84.9% (inactive) in test [5]; 64.2% in test [6] (setting [9]); 84.9% in test [6] (setting [10]). The Her2 level in test [2] is 83% (inactive). Moreover, in test [6] (H69AR cells + 2 uM doxorubicin), the differential viability (reversal) was 20.7% (inactive). Also, the inhibition in test [7] was -6.27% (inactive); in test [8], 3.93% (inactive).
Regarding `COCCn1nnnc1C(c1ccc(OC)cc1)N1CCN(c2ccccc2F)CC1` (stereo not given), the viability in test [1] was 100%; in test [3], 100% (inactive); in test [4] it was 107% (inactive); in test [5], 89.7% (inactive); in test [6] (setting [9]) it was 79.8%; in test [6] (setting [10]), 89.7%. Moreover, the Her2 level in test [2] was 101% (inactive). In test [6] (H69AR cells + 2 uM doxorubicin), the differential viability (reversal) is 9.91% (inactive). The inhibition in test [7] is -2.6% (inactive); in test [8], -2.06% (inactive).
Regarding `O=C(CSc1nnnn1-c1ccccc1)c1cc2ccccc2oc1=O`, the viability in test [1] is 95.5%; in test [3] it was 95.5% (inactive); in test [4], 86.5% (inactive); in test [5] it was 74.2% (inactive); in test [6] (setting [9]) it was 78.3%; in test [6] (setting [10]), 74.2%. In addition, in test [2], the Her2 level is 102% (inactive). For the same compound, in test [6] (H69AR cells + 2 uM doxorubicin), the differential viability (reversal) was -4.18% (inactive). Moreover, the figures for the inhibition in test [7] and in test [8] were -6.62% (inactive) and -6.83% (inactive), respectively.
On to `C=CCc1cc(OC)ccc1OCC(O)CN1CCN(c2ccc(OC)cc2)CC1` (stereo not given), for which the viability in test [1] is 82.5%; in test [3] it was 82.5% (inactive); in test [4], 89% (inactive); in test [5], 99.6% (inactive); in test [6] (setting [9]), 104%; in test [6] (setting [10]), 99.6%. Also, in test [2], the Her2 level was 78% (inactive). For the same compound, the differential viability (reversal) in test [6] (H69AR cells + 2 uM doxorubicin) was -4.29% (inactive). Besides, the inhibition in test [7] is 0.13% (inactive); in test [8] it was 8.57% (inactive).
`O=C(COc1nnnc2ccccc12)N1CCCc2ccccc21`: the viability in test [1] was 97%; in test [3], 97% (inactive); in test [4], 98.2% (inactive); in test [5], 98.3% (inactive); in test [6] (setting [9]), 97.9%; in test [6] (setting [10]) it was 98.3%. For the same compound, in test [2], the Her2 level is 87% (inactive). Further, in test [6] (H69AR cells + 2 uM doxorubicin), the differential viability (reversal) is 0.405% (inactive). Further, the inhibition in test [7] is -4.8% (inactive); in test [8], 6.07% (inactive).
For the compound `CCOC(=O)N1CCC(N2C(=O)c3ccccc3C2Nc2ccc3c(C)cc(=O)oc3c2)CC1` (stereo not given), the viability was 76% in test [1]; 76% (inactive) in test [3]; 115% (inactive) in test [4]; 83.4% (inactive) in test [5]; 69.5% in test [6] (setting [9]); 83.4% in test [6] (setting [10]). For the same compound, in test [2], the Her2 level was 105% (inactive). Besides, the differential viability (reversal) in test [6] (H69AR cells + 2 uM doxorubicin) is 13.9% (inactive). Moreover, the values for the inhibition in test [7] and in test [8] were -1.79% (inactive) and -2.67% (inactive), respectively.
Consider `COc1ccc(S(=O)(=O)N2CCN(CC(=O)Nc3ccc(F)c(F)c3)CC2)cc1`, for which the viability in test [1] was 88.5%; in test [3], 88.5% (inactive); in test [4], 75.6% (inactive); in test [5] it was 91.1% (inactive); in test [6] (setting [9]), 93.9%; in test [6] (setting [10]) it was 91.1%. The Her2 level in test [2] is 86% (inactive). In addition, in test [6] (H69AR cells + 2 uM doxorubicin), the differential viability (reversal) is -2.83% (inactive). The inhibition in test [7] is -1.73% (inactive); in test [8] it was -1.94% (inactive).
In the case of `CC(=O)NC(=O)NC1CSCC1OC(C)=O` (stereo not given), the viability in test [1] was 112%; in test [3], 112% (inactive); in test [4] it was 106% (inactive); in test [5], 92.8% (inactive); in test [6] (setting [9]), 86.9%; in test [6] (setting [10]), 92.8%. Moreover, the Her2 level in test [2] was 89% (inactive). The differential viability (reversal) in test [6] (H69AR cells + 2 uM doxorubicin) was 5.96% (inactive). In addition, the inhibition in test [7] was -6.53% (inactive); in test [8], 0.48% (inactive).
`O=C(CCn1nc(-c2ccc(Cl)cc2)ccc1=O)N1CCN(c2ccccn2)CC1`: the viability in test [1] was 96.5%; in test [3], 96.5% (inactive); in test [4], 101% (inactive); in test [5], 91.1% (inactive); in test [6] (setting [9]) it was 95.9%; in test [6] (setting [10]), 91.1%. Further, in test [2], the Her2 level was 92.5% (inactive). Besides, in test [6] (H69AR cells + 2 uM doxorubicin), the differential viability (reversal) is -4.79% (inactive). Also, the inhibition in test [7] is -3.42% (inactive); in test [8] it was -3.87% (inactive).
